Measurements taken from ChEMBL document CHEMBL3227917, “Structure-activity relationships of dimeric Catharanthus alkaloids. 2. Experimental antitumor activities of N-substituted deacetylvinblastine amide (vindesine) sulfates” (J Med Chem, 1979).

Tests used:
[1] = Antitumor activity against mouse Gardner lymphosarcoma allografted in C3H mouse assessed as tumor growth inhibition at 0.05 mg/kg, ip administered daily for 8 to 10 days; type: functional; settings: route intraperitoneal, read-out: TGI
Method in brief: (§1)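 Gardner lymphosarcoma in C3H mice; sulfate salts unless noted, given ip daily for 8–10 days, treatment starting 8 days after tumor implantation. Tumor growth inhibition scored as –, 0–25%; +, 26–50%; ++, 51–75%; +++, 76–100%; T, lethal to ≥5 of 10 animals per group. Average of one or more tests.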

[2] = Antitumor activity against mouse Gardner lymphosarcoma allografted in C3H mouse assessed as tumor growth inhibition at 0.10 mg/kg, ip administered daily for 8 to 10 days; type: functional; settings: route intraperitoneal, read-out: TGI; method in brief: as §1
[3] = Antitumor activity against mouse Gardner lymphosarcoma allografted in C3H mouse assessed as tumor growth inhibition at 0.20 mg/kg, ip administered daily for 8 to 10 days; type: functional; settings: route intraperitoneal, read-out: TGI; method in brief: as §1
Mus musculus [4] = assay: Toxicity in C3H mouse allografted with mouse Gardner lymphosarcoma assessed as lethality at 0.40 mg/kg, ip administered daily for 8 to 10 days; type: organism-based; parameters: dose 0.4 mg/kg, route intraperitoneal; settings: in vivo, 0.4 mg/kg
Method in brief: (§2)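 Tumor-bearing mice given sulfate salts ip daily for 8–10 days; values are the average of one or more tests. Toxic means lethal to ≥5 of 10 animals per group.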

[5] = Antitumor activity against mouse Ridgway osteogenic sarcoma allografted in AKR mouse assessed as tumor growth inhibition at 0.20 mg/kg, ip administered daily for 8 to 10 days compound treatment commenced 8 days after tumor implantation; type: functional; settings: route intraperitoneal, read-out: TGI
Mus musculus [6] = assay: Toxicity in AKR mouse allografted with mouse Ridgway osteogenic sarcoma assessed as lethality at 0.40 mg/kg, ip administered daily for 8 to 10 days compound treatment commenced 8 days after tumor implantation; type: organism-based; parameters: dose 0.4 mg/kg, route intraperitoneal; settings: in vivo, 0.4 mg/kg; method in brief: as §2
[7] = Antitumor activity against mouse Gardner lymphosarcoma allografted in C3H mouse assessed as tumor growth inhibition at 0.40 mg/kg, ip administered daily for 8 to 10 days; type: functional; settings: route intraperitoneal, read-out: TGI; method in brief: as §1
B16 [8] = assay: Antitumor activity against mouse B16 cells allografted in C57BL/6 mouse assessed as prolongation of host survival at 0.60 mg/kg, ip administered on days 1,5 and 9; type: functional; settings: route intraperitoneal
Method in brief: (§3)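 B16 melanoma cells (10⁶ inoculum) implanted ip in C57BL/6 mice; groups of 10. Sulfate salts unless noted, given ip on days 1, 5 and 9. Single test. Survival prolongation is expressed as percent versus controls, with survivors counted on day 60. Toxic means deaths of ≥5 of 10 animals before the first control death.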

B16 [9] = assay: Antitumor activity against mouse B16 cells allografted in C57BL/6 mouse assessed as prolongation of host survival at 0.90 mg/kg, ip administered on days 1,5 and 9; type: functional; settings: route intraperitoneal; method in brief: as §3
B16 [10] = assay: Antitumor activity against mouse B16 cells allografted in C57BL/6 mouse assessed as prolongation of host survival at 1.20 mg/kg, ip administered on days 1,5 and 9; type: functional; settings: route intraperitoneal; method in brief: as §3
[11] = Antitumor activity against mouse Ridgway osteogenic sarcoma allografted in AKR mouse assessed as tumor growth inhibition at 0.40 mg/kg, ip administered daily for 8 to 10 days compound treatment commenced 8 days after tumor implantation; type: functional; settings: route intraperitoneal, read-out: TGI
CHO [12] = assay: Mitotic arrest in CHO cells assessed as increase in cell accumulation at 0.02 ug/ml; type: functional, Cricetulus griseus
Method in brief: (§4)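 Chinese hamster ovary cells in tissue culture, scored for mitotic arrest as increase in cells in mitotic arrest over control: +++, 40–50%; ++, 15–40%; +, 10–15%; ±, 7–10%; –, 3–7%. Cytotoxicity noted separately.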

CHO [13] = assay: Mitotic arrest in CHO cells assessed as increase in cell accumulation at 0.002 ug/ml; type: functional, Cricetulus griseus; method in brief: as §4
CHO [14] = assay: Mitotic arrest in CHO cells assessed as increase in cell accumulation at 0.2 ug/ml; type: functional, Cricetulus griseus; method in brief: as §4

Row | Structure (SMILES) | inhibition in vivo at 0.05 mg/kg [1] | inhibition in vivo at 0.1 mg/kg [2] | inhibition in vivo at 0.2 mg/kg [3] | Activity (Mus musculus [4]) | inhibition in vivo at 0.2 mg/kg [5] | inhibition in vivo at 0.4 mg/kg [7] | also measured
1 | CC[C@]1(O)C[C@H]2CN(CCc3c([nH]c4ccccc34)[C@@](C(=O)OC)(c3cc4c(cc3OC)N(C)[C@H]3[C@@](O)(C(=O)NCCOC(C)=O)[C@H](O)[C@]5(CC)C=CCN6CC[C@]43[C@@H]65)C2)C1.O=S(=O)(O)O | 26% | 51% | 76% | Toxic | 76% | – | Activity (Mus musculus [6]): Toxic
2 | CC[C@]1(O)C[C@H]2CN(CCc3c([nH]c4ccccc34)[C@@](C(=O)OC)(c3cc4c(cc3OC)N(C)[C@H]3[C@@](O)(C(=O)NCCC#N)[C@H](O)[C@]5(CC)C=CCN6CC[C@]43[C@@H]65)C2)C1 | 0% | 0% | 76% | – | – | 76% | –
3 | CC[C@]1(O)C[C@H]2CN(CCc3c([nH]c4ccccc34)[C@@](C(=O)OC)(c3cc4c(cc3OC)N(C)[C@H]3[C@@](O)(C(=O)NCCSC(c5ccc(OC)cc5)(c5ccc(OC)cc5)c5ccc(OC)cc5)[C@H](O)[C@]5(CC)C=CCN6CC[C@]43[C@@H]65)C2)C1 | – | 0% | 0% | – | – | 0% | survival at 0.6 mg/kg (B16 [8]): 16%; survival at 0.9 mg/kg (B16 [9]): 28%; survival at 1.2 mg/kg (B16 [10]): 35%
4 | CC[C@]1(O)C[C@H]2CN(CCc3c([nH]c4ccccc34)[C@@](C(=O)OC)(c3cc4c(cc3OC)N(C)[C@H]3[C@@](O)(C(=O)NCCC(=N)OC)[C@H](O)[C@]5(CC)C=CCN6CC[C@]43[C@@H]65)C2)C1 | 0% | 0% | 0% | – | – | 0% | –
5 | CCCCCCNC(=O)[C@@]1(O)[C@H](O)[C@]2(CC)C=CCN3CC[C@@]4(c5cc([C@@]6(C(=O)OC)C[C@@H]7CN(CCc8c6[nH]c6ccccc86)C[C@](O)(CC)C7)c(OC)cc5N(C)[C@@H]14)[C@@H]32 | – | – | 26% | – | 0% | 0% | inhibition in vivo at 0.4 mg/kg [11]: 0%
6 | CC[C@]1(O)C[C@H]2CN(CCc3c([nH]c4ccccc34)[C@@](C(=O)OC)(c3cc4c(cc3OC)N(C)[C@H]3[C@@](O)(C(=O)NCCc5ccc(O)c(O)c5)[C@H](O)[C@]5(CC)C=CCN6CC[C@]43[C@@H]65)C2)C1 | – | 0% | 0% | – | – | 26% | survival at 0.6 mg/kg (B16 [8]): 28%; survival at 0.9 mg/kg (B16 [9]): 128%; survival at 1.2 mg/kg (B16 [10]): 154%
7 | CC[C@]1(O)C[C@H]2CN(CCc3c([nH]c4ccccc34)[C@@](C(=O)OC)(c3cc4c(cc3OC)N(C)[C@H]3[C@@](O)(C(=O)NCCSSCCNC(C)=O)[C@H](O)[C@]5(CC)C=CCN6CC[C@]43[C@@H]65)C2)C1 | – | 0% | 0% | – | – | 51% | survival at 0.6 mg/kg (B16 [8]): 93%; survival at 0.9 mg/kg (B16 [9]): 118%; survival at 1.2 mg/kg (B16 [10]): 127%
8 | CCCC(=O)OCCNC(=O)[C@@]1(O)[C@H](O)[C@]2(CC)C=CCN3CC[C@@]4(c5cc([C@@]6(C(=O)OC)C[C@@H]7CN(CCc8c6[nH]c6ccccc86)C[C@](O)(CC)C7)c(OC)cc5N(C)[C@@H]14)[C@@H]32.O=S(=O)(O)O | 0% | 51% | 76% | Toxic | 76% | – | Activity (Mus musculus [6]): Toxic
9 | CCCCCCCCCCCCCCCCCC(=O)OCCNC(=O)[C@@]1(O)[C@H](O)[C@]2(CC)C=CCN3CC[C@@]4(c5cc([C@@]6(C(=O)OC)C[C@@H]7CN(CCc8c6[nH]c6ccccc86)C[C@](O)(CC)C7)c(OC)cc5N(C)[C@@H]14)[C@@H]32 | 0% | 0% | 51% | – | – | 76% | –
10 | C=CCNC(=O)[C@@]1(O)[C@H](O)[C@]2(CC)C=CCN3CC[C@@]4(c5cc([C@@]6(C(=O)OC)C[C@@H]7CN(CCc8c6[nH]c6ccccc86)C[C@](O)(CC)C7)c(OC)cc5N(C)[C@@H]14)[C@@H]32.O=S(=O)(O)O | – | 0% | 76% | Toxic | – | – | –
11 | CC[C@]1(O)C[C@H]2CN(CCc3c([nH]c4ccccc34)[C@@](C(=O)OC)(c3cc4c(cc3OC)N(C)[C@H]3[C@@](O)(C(=O)NCCSC(c5ccccc5)(c5ccccc5)c5ccccc5)[C@H](O)[C@]5(CC)C=CCN6CC[C@]43[C@@H]65)C2)C1 | – | 0% | 0% | – | – | 0% | survival at 0.6 mg/kg (B16 [8]): 0%; survival at 0.9 mg/kg (B16 [9]): 1%; survival at 1.2 mg/kg (B16 [10]): 4%
12 | CC[C@]1(O)C[C@H]2CN(CCc3c([nH]c4ccccc34)[C@@](C(=O)OC)(c3cc4c(cc3OC)N(C)[C@H]3[C@@](O)(C(=O)N5CCCC5)[C@H](O)[C@]5(CC)C=CCN6CC[C@]43[C@@H]65)C2)C1.O=S(=O)(O)O | – | – | 0% | Toxic | 51% | – | Activity (Mus musculus [6]): Toxic
13 | CC[C@]1(O)C[C@H]2CN(CCc3c([nH]c4ccccc34)[C@@](C(=O)OC)(c3cc4c(cc3OC)N(C)[C@H]3[C@@](O)(C(=O)OC)[C@H](O)[C@]5(CC)C=CCN6CC[C@]43[C@@H]65)C2)C1 | – | – | – | – | – | – | Activity (CHO [12]): 40%; Activity (CHO [13]): 3%
14 | CC[C@]1(O)C[C@H]2CN(CCc3c([nH]c4ccccc34)[C@@](C(=O)OC)(c3cc4c(cc3OC)N(C)[C@H]3[C@@](O)(C(=O)NCC(OC)OC)[C@H](O)[C@]5(CC)C=CCN6CC[C@]43[C@@H]65)C2)C1.O=S(=O)(O)O | 0% | 76% | 76% | Toxic | – | – | –
15 | CC[C@]1(O)C[C@H]2CN(CCc3c([nH]c4ccccc34)[C@@](C(=O)OC)(c3cc4c(cc3OC)N(C)[C@H]3[C@@](O)(C(=O)NCC(O)CO)[C@H](O)[C@]5(CC)C=CCN6CC[C@]43[C@@H]65)C2)C1 (stereo partly drawn) | – | – | 26% | – | 26% | 51% | inhibition in vivo at 0.4 mg/kg [11]: 76%
16 | CC[C@]1(O)C[C@H]2CN(CCc3c([nH]c4ccccc34)[C@@](C(=O)OC)(c3cc4c(cc3OC)N(C)[C@H]3[C@@](O)(C(=O)NCCc5ccc(O)cc5)[C@H](O)[C@]5(CC)C=CCN6CC[C@]43[C@@H]65)C2)C1 | – | 0% | 0% | – | – | 26% | survival at 0.6 mg/kg (B16 [8]): 125%; survival at 0.9 mg/kg (B16 [9]): 152%; survival at 1.2 mg/kg (B16 [10]): 190%
17 | CC[C@]1(O)C[C@H]2CN(CCc3c([nH]c4ccccc34)[C@@](C(=O)OC)(c3cc4c(cc3OC)N(C)[C@H]3[C@@](O)(C(=O)NC5CCCCC5)[C@H](O)[C@]5(CC)C=CCN6CC[C@]43[C@@H]65)C2)C1 | – | – | 0% | – | 26% | 26% | inhibition in vivo at 0.4 mg/kg [11]: 51%
18 | COc1cc2c(c(OC)c1OC)-c1ccc(OC)c(=O)cc1[C@@H](NC(C)=O)CC2 [COLCHICINE] | – | – | – | – | – | – | Activity (CHO [14]): 15%; Activity (CHO [12]): 3%
19 | C#CCNC(=O)[C@@]1(O)[C@H](O)[C@]2(CC)C=CCN3CC[C@@]4(c5cc([C@@]6(C(=O)OC)C[C@@H]7CN(CCc8c6[nH]c6ccccc86)C[C@](O)(CC)C7)c(OC)cc5N(C)[C@@H]14)[C@@H]32.O=S(=O)(O)O | – | 51% | 76% | Toxic | – | – | –
20 | CC[C@]1(O)C[C@H]2CN(CCc3c([nH]c4ccccc34)[C@@](C(=O)OC)(c3cc4c(cc3OC)N(C)[C@H]3[C@@](O)(C(=O)NCC=O)[C@H](O)[C@]5(CC)C=CCN6CC[C@]43[C@@H]65)C2)C1 | 0% | 26% | 76% | – | – | 76% | –
